Here are results for four molecules from PMC11079110 (Heliyon, 2024).

One assay addresses human KMO (Homo sapiens, UniProt O15229). Put plainly: Kinetics study. The class given is biochemical. To be noted: Lineweaver-Burk plots, 0–40 μM compound, 0–20 μM L-Kyn. The method, boiled down: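 Human KMO was exposed to graded test compound concentrations across a range of L-Kyn concentrations. Reaction velocities were plotted as double reciprocals (Lineweaver-Burk). Inhibition type was assigned from how the x- and y-intercepts, reflecting Km and Vmax, shifted with inhibitor. Each condition was run in triplicate, and the experiments were repeated three times.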

Another assay relates to KMO. To be noted: read-out: IC50 (KMO inhibitor); cited from earlier work.

Structures are written as SMILES.

Sequence of human KMO (O15229 whole entry): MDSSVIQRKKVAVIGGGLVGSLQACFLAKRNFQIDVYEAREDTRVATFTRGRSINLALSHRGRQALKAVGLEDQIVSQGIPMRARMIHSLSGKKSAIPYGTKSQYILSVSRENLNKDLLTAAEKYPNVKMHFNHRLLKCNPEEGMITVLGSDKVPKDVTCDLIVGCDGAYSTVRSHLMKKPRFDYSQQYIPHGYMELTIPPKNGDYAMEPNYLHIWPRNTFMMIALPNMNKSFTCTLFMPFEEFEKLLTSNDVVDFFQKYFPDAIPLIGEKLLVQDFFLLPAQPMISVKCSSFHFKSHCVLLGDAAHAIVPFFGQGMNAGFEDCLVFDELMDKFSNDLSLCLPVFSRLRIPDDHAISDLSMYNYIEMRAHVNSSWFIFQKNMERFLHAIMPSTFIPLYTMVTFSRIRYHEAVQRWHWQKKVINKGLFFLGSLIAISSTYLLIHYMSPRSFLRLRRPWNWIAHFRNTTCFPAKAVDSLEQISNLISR

As to `O=c1cc(-c2ccc(O)cc2)oc2cc(O)cc(O)c12` [Apigenin], the Inhibition type result on human KMO is “non-competitive inhibition”; at human KMO (listed as apigenin), “non-competitive inhibitors”.

With `Cc1ccc([C@@H](C)Oc2cc3onc(CCC(=O)O)c3cc2Cl)nn1` [GSK 366], the IC50 (as a rule, the concentration needed to halve the response being measured) in the assay with KMO was 2.3 nM.

On to `COc1cc(O)c2c(=O)cc(-c3ccc(O)cc3)oc2c1` [Genkwanin], for which the Inhibition type result on human KMO is recorded as “non-competitive inhibition”; at human KMO (listed as genkwanin), “non-competitive inhibitors”.

Turning to `O=C(O)[C@H]1C[C@@H]1C(=O)c1ccc(Cl)c(Cl)c1` [UPF-648], the IC50 with KMO was 20 nM.
